According to ChEMBL document CHEMBL1128358, “Synthesis of novel imidazobenzodiazepines as probes of the pharmacophore for "diazepam-insensitive" GABAA receptors” (J Med Chem, 1995):

Tests used:
[1] = target: GABA-A receptor; anion channel; test: Binding affinity against Diazepam insensitive (DI) Gamma-aminobutyric acid A receptor; format: protein-complex assay, Rattus norvegicus
[2] = target: GABA-A receptor; anion channel; test: Binding affinity against Diazepam sensitive (DS) Gamma-aminobutyric acid A receptor; format: protein-complex assay, Rattus norvegicus
In short: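 [3H]Ro15-4513 displacement (~2 nM final) on washed cerebellar membranes from adult male Sprague-Dawley rats, ~100 µg tissue, 0.2 M NaCl, 50 mM Tris citrate pH 7.8. DI binding has 10 µM diazepam added. DS binding is total minus DI. Nonspecific binding uses 10 µM Ro15-1788.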

COc1ccc(-n2nc3c4ccc(OC)cc4[nH]cc-3c2=O)cc1
Ki [1]: 10 nM

CN1Cc2c(CO)ncn2-c2ccc(Cl)cc2C1=O
Ki [1]: > 1000 nM | IC50 [2]: > 1000 nM

O=c1c2cnc3ccc(Cl)cc3c2[nH]n1-c1ccccc1
Ki [1]: 5.1 nM

CCc1ncn2c1CN(C)C(=O)c1cc(Cl)ccc1-2
Ki [1]: > 1000 nM | IC50 [2]: > 500 nM

COc1ccc(-n2nc3c4cc(Cl)ccc4[nH]cc-3c2=O)cc1
Ki [1]: 1.9 nM

CCOCc1ncn2c1CN(C)C(=O)c1cc(Cl)ccc1-2
Ki [1]: > 1000 nM | IC50 [2]: > 500 nM

CC(C)N(Cc1ncn2c1CN(C)C(=O)c1cc(Cl)ccc1-2)C(C)C
Ki [1]: > 1000 nM | IC50 [2]: > 1000 nM

CCOC(=O)c1ncn2c1CN(C)C(=O)c1cc(OC)ccc1-2
Ki [1]: 23.8 nM | IC50 [2]: 2.47 nM

CN1Cc2c(CCl)ncn2-c2ccc(Cl)cc2C1=O
Ki [1]: > 1000 nM | IC50 [2]: > 500 nM

COCc1ncn2c1CN(C)C(=O)c1cc(Cl)ccc1-2
Ki [1]: > 1000 nM | IC50 [2]: 514 nM

CCOC(=O)c1ncn2c1CN(C)C(=O)c1cc(OCC)ccc1-2
Ki [1]: 40.9 nM | IC50 [2]: 7.07 nM

COc1cccc(-n2[nH]c3c(cnc4ccccc43)c2=O)c1
Ki [1]: 26 nM

CC(=O)c1ncn2c1CN(C)C(=O)c1cc(Cl)ccc1-2
Ki [1]: > 1000 nM | IC50 [2]: > 1000 nM

COc1ccc2c(c1)ncc1c(=O)n(-c3ccccc3)[nH]c12
Ki [1]: 1.9 nM

O=C1C2C=Nc3ccccc3C2=NN1c1ccccc1 (configuration not stated) [CGS-8216]
Ki [1]: 46 nM

CCCCC(=O)c1ncn2c1CN(C)C(=O)c1cc(Cl)ccc1-2
Ki [1]: > 1000 nM | IC50 [2]: > 500 nM

COc1ccc2ncc3c(=O)n(-c4ccccc4)[nH]c3c2c1
Ki [1]: 47 nM

CCCCCc1ncn2c1CN(C)C(=O)c1cc(Cl)ccc1-2
Ki [1]: > 1000 nM | IC50 [2]: > 1000 nM

COc1ccc(-n2nc3c4ccccc4[nH]cc-3c2=O)cc1
Ki [1]: 9.3 nM

CCN(CC)Cc1ncn2c1CN(C)C(=O)c1cc(Cl)ccc1-2
Ki [1]: > 1000 nM | IC50 [2]: > 1000 nM
